Experimental data from publication PMC10527666 (Molecular imaging and biology, 2023).

Assays:
[1] = molecular target: T1, α-synuclein fibrils (Homo sapiens, UniProt P37840); test: Competition binding assay against [^3H]BF2846
How it was run: (§1)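 Fibrils (α-synuclein 50 nM; Aβ42 100 nM) incubated with 3 nM [³H]BF2846 and varying concentrations of test compound in 50 mM Tris-HCl pH 7.4, 1 h at 37 °C. Nonspecific binding was defined with 0.5 μM unlabeled BF2846, and fibril-free filter blanks were run. Samples were GF/C-filtered, washed with 10 mM Tris/150 mM NaCl and scintillation-counted after 12 h, in triplicate. Ki was obtained by nonlinear regression using radioligand Kd.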

[2] = molecular target: T1, α-synuclein fibrils; test: Compound screening, 1-point inhibition of [^3H]BF2846 binding; settings: read-out: % Inhibition [^3H]BF-2846
How it was run: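 Human α-synuclein (C-terminal intein fusion, expressed in E. coli BL21(DE3), purified, quantified by A280) was fibrillised. Fibrils at 100 nM were incubated with 100 nM test compound and 3 nM [³H]BF2846 in 50 mM Tris-HCl pH 7.4, 1 h at 37 °C, with nonspecific binding defined by 0.5 μM BF2846. Samples were GF/C-filtered and scintillation-counted, in triplicate. Bound radioligand was expressed as % of total binding and tested by one-way ANOVA.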

[3] = molecular target: Aβ42 fibrils (Homo sapiens, UniProt P05067); test: Competition binding assay against [^3H]BF2846
How it was run: as §1

Chain of Aβ42 fibrils (P05067 672-713 limits assumed): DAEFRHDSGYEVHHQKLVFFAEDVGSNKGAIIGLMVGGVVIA

## COc1ccc(C(=O)Nc2cc(-c3ccc(Br)cc3)no2)cc1 [Compound 15, N-(3-(4-bromophenyl)isoxazol-5-yl)-4-methoxybenzamide]
[1]
  Ki: 0.011 µM
[2]
  inhibition at 0.1 µM: 80%
[3]
  Ki: 0.0361 µM

## COc1ccc(C(=O)Nc2cc(-c3ccc(I)cc3)no2)cc1 [Compound 21, N-(3-(4-iodophenyl)isoxazol-5-yl)-4-methoxybenzamide]
[1]
  Ki: 0.0036 µM
